Results as given in ChEMBL document CHEMBL1828611, “Bisphosphonamidate clodronate prodrug exhibits potent anticancer activity in non-small-cell lung cancer cells” (J Med Chem, 2011).
The source made the active and inactive calls. The rule behind the calls is not given here.

Experiments:
A549 [1] = experiment: Drug uptake in human A549 cells after 8 hrs by LC/MS/MS analysis; format: ADME, cell-based; conditions: a549, 8 h
Outline: (§1)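 A549 cells were plated at 1.3 × 10^5 per well in 6-well plates and treated at 0, 10 or 30 μM for 8 h. Cells were washed, trypsinized and counted by trypan blue, and pellets were frozen. Lysates in acetonitrile with temazepam internal standard were analysed by LC-MS-MS on a C18 column (isocratic acetonitrile/water 60:40, 0.1% formic acid). Results are reported as ng/10^4 cells.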

A549 [2] = experiment: Drug uptake in human A549 cells assessed per 10^4 cells at 10 uM after 8 hrs by LC/MS/MS analysis; format: ADME, cell-based; conditions: a549, 8 h; outline: as §1
A549 [3] = experiment: Anticancer activity in human A549 cells assessed as decrease in viable cells after 72 hrs by trypan blue exclusion assay; format: functional, cell-based; conditions: A549, 72 h
Outline: (§2)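 A549 cells (RPMI 1640, 10% FBS) were plated at 1.7 × 10^4 per well in 12-well plates, adhered overnight, and dosed from 100X DMSO stocks (final 1% DMSO). Floating and trypsinized cells were pooled, mixed 1:1 with 0.04% trypan blue and viable cells counted. Counts were expressed as percent of control per time point; EC50 is the concentration giving a 50% decrease in cell number.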

A549 [4] = experiment: Anticancer activity in human A549 cells assessed as decrease in viable cells after 24 hrs by trypan blue exclusion assay; format: functional; outline: as §2
A549 [5] = experiment: Antiproliferative activity against human A549 cells after 72 hrs by MTS assay; format: functional, cell-based; conditions: A549, 72 h
Outline: (§3)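 A549 cells were seeded at 1.5 × 10^3 per well, adhered overnight, and treated over 0.2–300 μM (final 1% DMSO). After treatment, MTS was added for 40 min–2 h and A490 read. Absorbance was converted to percent of vehicle control, and IC50 was obtained by nonlinear dose-response fit.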

A549 [6] = experiment: Antiproliferative activity against human A549 cells after 24 hrs by MTS assay; format: functional, cell-based; conditions: A549, 24 h; outline: as §3
A549 [7] = experiment: Prodrug conversion in human A549 cells assessed as intracellular formation of methylenebis(hydrogen phosphonate) at 10 to 30 uM after 8 hrs using MTBSTFA by LC/MS/MS analysis; format: ADME, cell-based; conditions: a549, 8 h
Outline: (§4)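 A549 cells, plated at 1.3 × 10^5 per well, dosed for 8 h, PBS-washed, trypsinized, counted by trypan blue, then pellets PBS-washed and frozen at −80°C. Lysate was derivatized with MTBSTFA to tetra-silyl bisphosphonate for 1 h, cooled, diluted 1:5 in acetonitrile, and analysed by LC-MS-MS (C18, isocratic acetonitrile/water 70:30, 0.1% formic acid, 0.2 mL/min). Detection was qualitative.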

A549 [8] = experiment: Drug uptake in human A549 cells assessed per 10^4 cells at 30 uM after 8 hrs by LC/MS/MS analysis; format: ADME, cell-based; conditions: a549, 8 h; outline: as §1
A549 [9] = experiment: Anticancer activity in human A549 cells assessed as decrease in viable cells after 48 hrs by trypan blue exclusion assay; format: functional, cell-based; conditions: A549, 48 h; outline: as §2
A549 [10] = experiment: Ratio of EC50 for human A549 cells after 48 hrs by trypan blue exclusion assay to IC50 for human A549 cells after 48 hrs by MTS assay; format: functional
A549 [11] = experiment: Antiproliferative activity against human A549 cells after 48 hrs by MTS assay; format: functional, cell-based; conditions: A549, 48 h; outline: as §3
A549 [12] = experiment: Anticancer activity against human A549 cells assessed as growth inhibition at 10 to 300 uM for 72 hrs followed by 48 hrs incubation after compound wash out; format: functional, cell-based
Outline: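 A549 cells exposed to 10, 30, 100 and 300 μM for 72 h, then washed to remove drug and given fresh drug-free medium; regrowth was checked after a further 48 h.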

A549 [13] = experiment: Anticancer activity against human A549 cells assessed as reduction in cell viability after 72 hrs by crystal voilet staining; format: functional, cell-based
Outline: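 A549 cells were plated at 1.7 × 10^4 per well in 6-well plates and dosed from 100X DMSO stocks (final 1% DMSO). After 72 h cells were washed twice with PBS, stained 5–15 min with 0.5% crystal violet in 95% EtOH, rinsed with cold water and air-dried.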

A549 [14] = experiment: Cell cycle arrest in human A549 cells assessed as accumulation of cells in G1 phase at 3 uM after 72 hrs measured using propidium iodide staining by FACS analysis in presence of nocodazole; format: functional, cell-based
A549 [15] = experiment: Cell cycle arrest in human A549 cells assessed as accumulation of cells in G1 phase at 10 uM after 72 hrs measured using propidium iodide staining by FACS analysis; format: functional, cell-based
Outline: (§5)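 A549 cells were plated at 6.7 × 10^4 per well in 6-well plates and dosed at 0, 3 or 10 μM for 72 h (final 1% DMSO). Cells were fixed in cold 70% ethanol, then stained with 10 μg/mL propidium iodide plus RNase A for 30 min at 37°C.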

A549 [16] = experiment: Cell cycle arrest in human A549 cells assessed as accumulation of cells in G1 phase at 3 uM after 72 hrs measured using propidium iodide staining by FACS analysis; format: functional, cell-based; outline: as §5
A549 [17] = experiment: Anticancer activity against human A549 cells assessed as growth inhibition up to 1 mM by MTS assay; format: functional, cell-based
Outline: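 A549 cells, plated at 1.5 × 10^3 per well and left to adhere overnight, treated for 24, 48 or 72 h with compounds serially diluted in DMSO (1% DMSO final). MTS dye was added for 40 min to 2 h and absorbance read at 490 nm. Values were expressed as percent of vehicle control; IC50 was taken from nonlinear dose-response fitting.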

A549 [18] = experiment: Cell cycle arrest in human A549 cells assessed as accumulation of cells in G2 phase after 24 hrs measured using propidium iodide staining by FACS analysis; format: functional, cell-based
A549 [19] = experiment: Drug uptake in human A549 cells at 30 uM after 8 hrs using MTBSTFA by LC/MS/MS analysis; format: ADME, cell-based; conditions: a549, 8 h; outline: as §4

Compound	EC50 (A549 [3])	Activity (A549 [4])	IC50 (A549 [5])	IC50 (A549 [6])	EC50 (A549 [9])	Ratio IC50 (A549 [10])	IC50 (A549 [11])	also measured
CN(CCCCCl)P(=O)(CP(=O)(OCc1ccc([N+](=O)[O-])cc1)N(C)CCCCCl)OCc1ccc([N+](=O)[O-])cc1 (stereo unspecified)	25 µM	<50%	13 µM	17 µM	24 µM	1.6	15 µM	Drug uptake (A549 [1]): Dose-dependent effect; Drug uptake (A549 [2]): 68.6 ng; Activity (A549 [7]): Active; Drug uptake (A549 [8]): 169.3 ng
CN(CCCCCl)P(=O)(OCc1ccc([N+](=O)[O-])cc1)C(Cl)(Cl)P(=O)(OCc1ccc([N+](=O)[O-])cc1)N(C)CCCCCl (stereo unspecified)	16 µM	57%	4.4 µM	7.6 µM	19 µM	3.6	5.2 µM	growth inhibition (GI) (A549 [12]): Active; Activity (A549 [13]): Active; Activity (A549 [14]): Active; Activity (A549 [15]): Active; Activity (A549 [16]): Active
O=P(O)(O)C(Cl)(Cl)P(=O)(O)O								growth inhibition (GI) (A549 [17]): inactive
COC(=O)Nc1nc2cc(C(=O)c3cccs3)ccc2[nH]1								Activity (A549 [18]): Active
O=P(O)(O)CP(=O)(O)O [MEDRONIC ACID]								Drug uptake (A549 [19]): Active
